Bioassay records from PubChem BioAssay.
MT1-MMP act inh: MT1-MMP (human) activation inhibition; GFP/RFP ratio change, % at 20 µM; 360,000 compounds, 0.061% hits; HT1080 RFP-PRO-GFP cells, GFP/RFP ratio fluorescence, overnight; percent of plate control window, DMSO zero;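 active = GFP/RFP ratio change of at least 30% with cell ATP level not reduced by more than half and red fluorescence within 50% of control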
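Read-out: GFP/RFP fluorescence ratio; Test system: RFP-PRO-GFP reporter HT1080 cells; Compound dosing: single-point 20 µM compound, 1% DMSO; Times: overnight compound exposure at 37 °C.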
Pemphigus Ab inh: human desmoglein-3 autoantibody binding inhibition; AID 588358; DSG3-coupled beads, scFv-anti-DSG3-GFP binding, flow cytometry; hits give low values; P32926; binding (percent of control), % at 10 µM; 310,000 compounds, 0.48% hits;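 active = binding more than 3 SD below its plate's average and above zero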;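 note: hits lower antibody fragment binding to DSG3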
GSK3beta inhib: human GSK3beta kinase inhibition; GST-GSK3beta kinase, ADP-Glo luminescence, 60 min; hits give low values; activity score (negative = inhibition), % at 10 µM; 300,000 compounds, 0.038% hits; AID 2097;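 active = more than half of replicate wells score below -50%, meaning over 50% inhibition versus plate controls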;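 note: 0% = median DMSO wells and -100% = median GW8510 positive control wells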
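test system = GST-tagged human GSK3beta kinase, cell-free | reagent = 25 µM ATP with peptide substrate | dosing = one dose of 10 µM per compound | schedule = 60 min reaction, RT | detection = luminescent ADP-Glo measurement of ADP formed | control set = DMSO neutral wells and GW8510 at 20 µM as positive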
GSK3 alpha inh: human GSK-3 alpha kinase inhibition. 320,000 compounds, 0.1% hits. P49840. inhibition, % at 10 µM. ADP-Glo luminescence, 60 min;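 active = more than half of replicates show inhibition above 20%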;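 note: GST-tagged GSK-3 alpha with peptide substrate and 25 µM ATP; 0% = DMSO neutral wells and 100% = GW8510 positive control wells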
STK33 inh: blocks human STK33 kinase activity; Q9BYT3; purified STK33, MBP phosphorylation, ADP-Glo luminescence; inhibition, % at 10 µM; 320,000 compounds, 0.073% hits; AID 2661;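 active = inhibition at or above 25%, using the most active replicate where run in duplicate; inactive = inhibition below 25%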
Target sequence (Q9BYT3 whole entry, looked up): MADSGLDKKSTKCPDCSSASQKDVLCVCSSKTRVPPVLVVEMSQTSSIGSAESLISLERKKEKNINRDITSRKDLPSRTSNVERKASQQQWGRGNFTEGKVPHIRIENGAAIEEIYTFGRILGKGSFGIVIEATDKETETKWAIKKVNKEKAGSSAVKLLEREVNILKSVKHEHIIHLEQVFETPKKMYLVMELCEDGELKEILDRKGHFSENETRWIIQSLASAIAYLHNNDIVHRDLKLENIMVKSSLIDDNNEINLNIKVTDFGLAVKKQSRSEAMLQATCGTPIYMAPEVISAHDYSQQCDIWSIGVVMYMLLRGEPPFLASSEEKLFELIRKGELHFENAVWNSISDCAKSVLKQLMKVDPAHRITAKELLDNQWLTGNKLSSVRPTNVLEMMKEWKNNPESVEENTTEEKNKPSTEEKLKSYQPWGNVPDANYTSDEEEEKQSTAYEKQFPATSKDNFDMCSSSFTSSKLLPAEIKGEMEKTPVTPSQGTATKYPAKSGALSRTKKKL
Starred values were filed as active, the others as inactive; x = no result shown. Rows were chosen to be rich in hits. Some 0.63% of all compounds tested hit in one or more screens of this group.

SMILES	MT1-MMP act inh	Pemphigus Ab inh	GSK3beta inhib	GSK3 alpha inh	STK33 inh
O=C(c1cc(Cl)cc(Cl)c1)N1CCC2CC1c1cc(N3CCCCC3)ccc12 (stereo unspecified)	-2	x	x	x	x
CCCC(C(=O)Nc1cccc(S(=O)(=O)N2CCCC2)c1)c1ccccc1 (stereo unspecified)	-1	8.0*	3	-1	-1
O=C(COc1ccc(Cl)cc1)NCCNc1ccc([N+](=O)[O-])cc1	-3	72*	-3	-1	0
Cc1ccccc1/C=N/Nc1ncnc2nc[nH]c12	-1	109	-36	54*	8
CCOC(=O)c1ccc(N/C=C/C(=O)c2ccccc2)cc1	3	102	2	0	-1
CC(C)N1CCN(C(=O)c2ccc(NC(=O)c3ccc(Br)o3)cc2)CC1	1	68*	x	-4	3
O=c1c2ccccc2sn1-c1cc(S(=O)(=O)N2CCOCC2)ccc1N1CCCC1	6	72	1	-1	-2
Cc1cccc(N2CCN(C(=O)C3CCN(S(=O)(=O)c4c(C)noc4C)CC3)CC2C)c1 (stereo unspecified)	x	46*	1	-1	0
CCCCn1nnnc1C(c1ccccc1)N1CCN(C/C=C/c2ccccc2)CC1 (stereo unspecified)	5	x	x	x	x
COc1cc(/C=C2\SC(=S)N(CCC(=O)Nc3ccccc3)C2=O)cc(OC)c1OC	11	93	1	-3	0
COCCCn1c2nc3ccccc3nc2c2c(=O)n(-c3ccccc3OC)cnc21	-4	x	1	-1	-2
CN(C)C(=O)c1cccc(COc2ccc(N3C(N)=NC(N)=NC3(C)C)cc2Cl)c1	-6	101	x	x	x
Cc1cc(N2CCN(C(C(=O)NC3CCCC3)c3ccco3)CC2)c2ccccc2n1 (stereo unspecified)	1	x	x	x	x
COc1ccc2nc(Cl)c(C=O)c(N3CCOCC3)c2c1	-10	96	x	x	x
O=C(Cn1c(COc2ccccc2)nc2ccccc21)Nc1cccc(Cl)c1	1	x	-1	-2	0
COc1ccc(N2CCN(C(=O)C(=O)c3cc(OC)c4ccccc4c3)CC2)cc1	0	x	x	x	x
CCN(C(=O)Cc1ccccc1OC)c1nnc(-c2ccncc2)s1	-4	100	3	1	-2
Cc1ccc(C)c(C(Nc2ccccc2)c2ccc3ccc(C)nc3c2O)c1 (stereo unspecified)	8	x	x	x	x
COc1ccc(N2CC(C(=O)Nc3nnc(SCC(=O)Nc4ccc(NC(C)=O)cc4)s3)CC2=O)cc1 (stereo unspecified)	2	85*	x	x	x
CC(C)(C)Cc1c(-c2ccc(C#N)cc2)nc2c(Cl)cc(C(F)(F)F)cn12	4	x	x	x	x
OC(c1cccc(Cl)c1)c1ncc(-c2ccccc2Cl)[nH]1 (stereo unspecified)	5	x	x	x	x
CCNc1nc(N)nc(-c2cc(Cl)ccc2O)n1	-2	112	-73*	72*	75*
Cc1nc2ccc(NC(=O)CCS(=O)(=O)c3ccc(Cl)cc3)cc2s1	1	-174*	0	-2	-1
CCCn1c(N2CCN(S(=O)(=O)Cc3ccccc3)CC2)nc2ccccc21	0	56*	1	-11	0
CCOC(=O)[C@]12CCCC=C1N(CCC1=CCCCC1)C(=O)[C@H](CC(=O)N1CCC(c3ccccc3)CC1)C2	-14	x	x	x	x
SMILES	MT1-MMP act inh	Pemphigus Ab inh	GSK3beta inhib	GSK3 alpha inh	STK33 inh
CC[n+]1c(/C=C(\C)Nc2ccccc2)sc2ccccc21	-2	127	x	-1	-2
Cc1noc(C)c1-c1ccc(C(=O)NCCC(F)(F)F)c2occc12	11	x	x	x	x
Cc1cccc(NC(=O)CC2C(=O)NC3CCCCC3N2C(=O)c2ccccc2Cl)c1 (stereo unspecified)	1	89*	-3	-2	-2
COCCn1c(SCC(=O)Nc2ccc(Cl)cn2)nc2ccccc21	1	101	-76*	13	-1
COC(=O)c1cccc(-n2sc3ccccc3c2=O)c1	-4	38*	x	-1	-1
C/C(=N\NC(=O)Cc1ccccc1)c1cccs1	-1	78*	2	-4	1
O=c1c(O)c(-c2cc(O)c(O)c(O)c2)oc2cc(O)cc(O)c12	-15	100	x	62*	37*
COc1ccnc(N2CCN(c3cccc(C(F)(F)F)c3)CC2)c1C#N	5	79*	-5	-2	1
Nc1nc(NCCCN2CCOCC2)nc(Nc2ccc(F)cc2)c1[N+](=O)[O-]	3	102	12	51*	0
O=c1c2ccc(F)cc2sn1-c1ccccc1	16	50*	x	x	x
Cc1cc(C)n(CCC(=O)N=Nc2c(O)[nH]c3ccc(Br)cc23)n1	5	96	-16	73*	0
CCCCCn1c(=O)[nH]c2c(c1=O)CCC2	3	-1.0*	1	1	0
COc1ccccc1C(=O)N/N=C(\C)c1ccc(NC(=O)C2CC2)cc1	10	2.4*	2	-3	-2
Nc1nc2cc3c(cc2cc1C(=O)NCc1ccc(F)cc1)OCO3	3	x	x	x	x
O=C(CSc1n[nH]c(-c2ccco2)n1)Nc1ccccc1Cl	1	43*	-1	-4	0
CC(=O)NS(=O)(=O)c1ccc(NS(=O)(=O)c2ccc(F)cc2)cc1	-1	110	0	-2	0
Cc1nn(-c2ccccc2)c(=O)c2ccccc12	2	106	2	-1	-2
N#CCn1c2ccccc2c2nc3ccccc3nc21	-2	97	2	5	1
O=C(NC(=S)NCc1ccccc1)C1CC1	4	25*	0	1	1
CN(C)c1ccc(/C=C/c2ccc3ccccc3[n+]2C)cc1	87	94	4	16	10
Cc1cc(NC(=O)CCCN2C(=O)/C(=C/c3cccs3)SC2=S)no1	-3	16*	0	1	0
COc1ccc(CNC(=O)C[C@@H]2C=C[C@@H](NS(=O)(=O)c3cccc(OC)c3)[C@@H](CO)O2)cc1	3	x	x	x	x
COc1ccc(C(=O)c2sc(Nc3ccccc3)nc2N)cc1OC	-11	95	1	90*	3
O=C1NN(c2cccc(Br)c2)C(=O)/C1=C/c1ccc(-c2cc([N+](=O)[O-])ccc2O)o1	28	82*	0	0	2
CCCCNC(=O)c1cnc(Cc2c[nH]c3ccccc23)c(I)c1	1	x	x	x	x
Nc1ncnc2c1ncn2C1OCC(O)C1O (stereo unspecified)	3	x	x	x	x
